Compounds with a hit are over-represented: about 2.9% of the library has one in this group of screens.
iPSC survival up – hiPSC single-cell survival enhancement. survival enhancement, % at 20 µM. ATPlite luminescence; 100% = ROCK inhibitor wells, 0% = DMSO. 360,000 compounds, 0.044% hits; in the data active = survival enhancement above about 18%;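 also: cells exposed to compounds for 16 hours before the ATP read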
T cruzi repl – blocks replication of Trypanosoma cruzi; inhibition, % (concentration not given with the values); 300,000 compounds, 1.4% hits; T. cruzi beta-gal in NIH3T3, luminescence, 90 h; AID 1885;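 active = mean inhibition across valid replicates above about 55%, limit read from the data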;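 also: signal also drops with host cell toxicity which is not excluded here; 0% = plate median of DMSO wells and 100% = zero luminescence signal; higher percent means less beta-gal luminescence so fewer parasites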
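System: NIH/3T3 fibroblasts plus reporter T. cruzi. Medium: DMEM plus 2% FBS. Probe or stimulus: 5000 reporter trypomastigotes per well. Compound: single 50 nL compound addition per well in DMSO. Incubation: co-culture of at least 90 h after 3 h attachment. Detection: GalScreen β-gal luminescence, detergent lysis, 60 min. Evaluation: parasite load inhibition, %.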
Rev-erbA mod – Rev-erb alpha (human) modulation | P20393 | Rev-erbα–FITC-DNA binding, fluorescence polarization, 90 min | activity, % at 10 µM | 370,000 compounds, 0.79% hits | AID 1259318;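 active = activity above about 14%, limit read from the data; passing the limit was not always enough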;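 also: 0% = DMSO wells with 35 nM protein and 100% = DMSO wells with 750 nM protein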
TAG inh – inhibitors of triacylglycerol accumulation. inhibition, % at 12.5 µM. H9c2 cells, Nile Red lipid (TAG) fluorescence; cells loaded with 200 µM oleic acid. 230,000 compounds, 0.66% hits;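 active = pattern-corrected inhibition of lipid staining of at least 50% with the nuclear-stain viability signal not falling by more than 50%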;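 also: 0% = DMSO wells and 100% = triacsin C control wells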
beta cell repl – MIN6 beta-cell proliferation induction | MIN6 cells proliferation, ATPlite luminescence, 48 h; cells starved in 0.2% serum; 100% = growth in 10% serum | proliferation, % at 10 µM | 330,000 compounds, 0.29% hits | AID 2380;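 active = compounds whose signal lies at least 3.5 SD above the mean of all wells on their plate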;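 also: 0% = DMSO-treated cells in low-serum medium and 100% = 10% serum control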
PG9 Ab binder – PG9 antibody binding by small molecule; inhibition, % at 6.7 µM; 360,000 compounds, 0.43% hits; TR-FRET gp120-PG9 antibody binding; in the data active = inhibition above about 8.5%
H9c2 TAG conf – confirmation of triacylglycerol accumulation inhibitors; H9c2 lipid accumulation, Nile Red fluorescence; cells loaded with 200 µM oleic acid; shares compounds with TAG inh; 990 compounds, 71% hits; inhibition, % at 12.5 µM;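 active = mean inhibition across replicates of 40% or more; inactive = mean inhibition below 40%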;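 also: plate controls were DMSO only wells for no effect and Triacsin C treated wells for full effect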
Numbers without * were called inactive; ! = a repeat was not active.

How did C[C@@H]1CN([C@@H](C)CO)C(=O)c2cccc(NC(=O)C3CCCCC3)c2O[C@@H]1CN(C)Cc1ccc(Cl)c(Cl)c1 do in these assays?
iPSC survival up: -2; Rev-erbA mod: -5; TAG inh: 55*; beta cell repl: -6; PG9 Ab binder: -1; H9c2 TAG conf: 70*

How did COc1ccc(CCN2CCC(Nc3nc4ccccc4n3Cc3ccc(F)cc3)CC2)cc1 do in these assays?
iPSC survival up: -3; T cruzi repl: 36; Rev-erbA mod: -7; TAG inh: 45; beta cell repl: -8; PG9 Ab binder: 1

Results for Cc1ccc2nc(-c3ccccc3NC(=O)CCC(=O)O)c(=O)[nH]c2c1 ?
iPSC survival up: -1; T cruzi repl: -17; Rev-erbA mod: -2; TAG inh: 4; beta cell repl: 3; PG9 Ab binder: -2

What do the screens show for `CCC(C)Nc1nc(-c2cccc(OC)c2O)nc2ccccc12` (stereo unspecified)?
iPSC survival up: 2; T cruzi repl: 40; Rev-erbA mod: 2; TAG inh: 57*; beta cell repl: -2; PG9 Ab binder: 0; H9c2 TAG conf: 44*

How did Cc1ccc(-c2nn(-c3ccccc3)cc2CO)cc1 do in these assays?
iPSC survival up: 0; T cruzi repl: 1; Rev-erbA mod: 10; beta cell repl: 2; PG9 Ab binder: 1

Results for Cn1nnnc1Sc1ncnc2scc(-c3ccc(-c4ccccc4)cc3)c12 ?
iPSC survival up: -3; Rev-erbA mod: 6; TAG inh: 59*; beta cell repl: -6; PG9 Ab binder: 0; H9c2 TAG conf: 36

Results for CCOc1ccc(S(=O)(=O)NCc2ccccn2)cc1NC(=O)c1ccccc1 ?
iPSC survival up: 0; T cruzi repl: 24; Rev-erbA mod: -1; TAG inh: 58*; beta cell repl: -1; PG9 Ab binder: 2; H9c2 TAG conf: 78*

How did CCCCNC(=O)Nc1ccc(C2SCCS2)cc1 do in these assays?
iPSC survival up: -1; T cruzi repl: 5; Rev-erbA mod: -3; TAG inh: 57*; beta cell repl: -3; PG9 Ab binder: 0; H9c2 TAG conf: -9

Results for O=C(CN1C(=O)/C(=C/c2ccccc2)SC1=S)Nc1cccnc1 ?
iPSC survival up: -1; T cruzi repl: -16; Rev-erbA mod: 1; beta cell repl: -3; PG9 Ab binder: -2

Results for CCOc1ccccc1NC(=O)COC(=O)C1CC1 ?
iPSC survival up: 0; T cruzi repl: -7; Rev-erbA mod: 1; TAG inh: -5; beta cell repl: 0; PG9 Ab binder: -1

How did COc1ccc(C(C(=O)NC(C)(C)C)N(CC2CCCO2)C(=O)CCC(=O)Nc2cc(C)on2)cc1 (stereo unspecified) do in these assays?
iPSC survival up: 1; T cruzi repl: 5; Rev-erbA mod: 1; TAG inh: 50*; beta cell repl: 1; PG9 Ab binder: 1; H9c2 TAG conf: 32

Results for Cc1ccc(-c2nn(-c3ccccc3)cc2NC(=O)CCl)cc1 ?
iPSC survival up: -1; T cruzi repl: -28; Rev-erbA mod: -2; TAG inh: 51*; beta cell repl: -7; PG9 Ab binder: 0; H9c2 TAG conf: 80*

Results for CCN(CC(=O)Nc1ccc(NC(C)=O)cc1)C(=O)c1cccc2ccccc12 ?
iPSC survival up: 1; Rev-erbA mod: 2; TAG inh: -1; beta cell repl: -3; PG9 Ab binder: 0

What do the screens show for `COC(=O)C1=C(C)N(Cc2ccccc2)C(=NCC(C)C)N[C@H]1c1cccc(F)c1`?
iPSC survival up: -6; Rev-erbA mod: 4; TAG inh: 92*; beta cell repl: -6; PG9 Ab binder: 1; H9c2 TAG conf: 73*

Screens from PubChem.
